Runt-SMMHC FRET = Runt domain-CBFb-SMMHC interaction inhibition; Cerulean-Runt/Venus-CBFb-SMMHC FRET ratio 530/480, 1 h; 0.74% of 220,000 active; inhibition, % at 20 µM; AID 1434;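 active = mean inhibition across duplicate retests at 20 µM reaching about 50%, limit read from the data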;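 also: 0% = DMSO wells and 100% = wells with excess untagged CBFb-SMMHC; inhibitors lower the FRET ratio by blocking Runt binding to CBFb-SMMHC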
Runt-CBFb FRET = blocks binding of human RUNX1 Runt domain to CBFb. Q01196+Q13951. 0.46% of 220,000 active. inhibition, % at 20 µM. Cerulean-Runt/Venus-CBFb FRET ratio 530/480, 1 h. AID 1496;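 active = inhibition over about 50% at 20 µM in the single-dose screen, limit read from the data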;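 also: 0% = DMSO wells and 100% = excess unlabeled CBFb competitor control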
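Buffer or medium: Tris pH 7.5 buffer with BSA. Assay system: Cerulean-labeled Runt domain protein. Amount: each fluorescent fusion protein 100 nM. Read-out basis: loss of energy transfer signal. Incubation: 1 h compound exposure, room temperature. Probe or stimulus: Venus-CBFb binding partner, 100 nM. Detection: FRET, excitation 422 nm, emission at 530 and 480 nm.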
Tb hexokinase = blocks Trypanosoma brucei hexokinase 1 activity | recombinant TbHK1, G6PDH-coupled NADH A340 | inhibition, % at 10 µM | 0.11% of 220,000 active;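 active = inhibition of 50% or more in the single-dose primary screen; inactive = inhibition below 50%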
p97 ATPase inh = blocks human p97 ATPase activity | P55072 | recombinant p97 ATPase, Kinase-Glo ATP luminescence, 3 h | inhibition, % at 8 µM | 0.42% of 220,000 active | AID 1481; in the data active = inhibition above about 15%;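 also: 0% = DMSO vehicle and 100% = wells lacking enzyme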
RanGTP-Impb inh = disruptors of Ran-importin-beta complex formation – biochemical, FRET, CFP-Ran, YFP-importin-beta, homogeneous, primary screen | inhibition, % (no concentration beside the values) | cell-free CFP-Ran/YFP-importin-beta FRET ratio | 1.1% of 300,000 active;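 active = more than half of the replicate wells show a fall in the fluorescence ratio signal beyond about 16%, limit read from the data, passing the limit was not always enough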;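 also: 0% = DMSO wells and 100% = Ran loaded with GDP instead of GTP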
Hck Nef HTS = inhibitors of human Hck kinase activated by Nef; P08631; Recombinant Hck-YEEI plus Nef, Z-Lyte FRET kinase assay; inhibition, % at 20 µM; 0.68% of 220,000 active;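 active = Hck-Nef kinase inhibition above about 50%, limit read from the data; inactive = inhibition below that limit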;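 also: 0% = DMSO with Hck plus Nef and 100% = Hck alone without Nef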
Target sequence (P08631 whole entry, looked up): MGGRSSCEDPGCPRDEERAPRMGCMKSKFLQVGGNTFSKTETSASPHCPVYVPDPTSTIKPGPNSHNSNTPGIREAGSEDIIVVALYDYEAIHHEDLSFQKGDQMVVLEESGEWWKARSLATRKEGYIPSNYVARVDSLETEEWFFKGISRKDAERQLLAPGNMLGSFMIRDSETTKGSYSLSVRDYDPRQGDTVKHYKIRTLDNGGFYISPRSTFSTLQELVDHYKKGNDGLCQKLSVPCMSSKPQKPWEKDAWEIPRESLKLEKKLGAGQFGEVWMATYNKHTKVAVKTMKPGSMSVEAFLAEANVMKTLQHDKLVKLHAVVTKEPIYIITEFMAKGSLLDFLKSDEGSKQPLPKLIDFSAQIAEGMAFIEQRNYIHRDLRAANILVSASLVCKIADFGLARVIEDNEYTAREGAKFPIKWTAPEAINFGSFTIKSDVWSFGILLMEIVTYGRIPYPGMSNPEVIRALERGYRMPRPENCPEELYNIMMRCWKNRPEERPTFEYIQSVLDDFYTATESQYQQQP
YIC counter = counter-screen for RanGTP-importin-beta inhibitors: YIC FRET probe. IC50, µM. Purified YIC probe, intramolecular FRET ratio YFP/CFP. 40% of 1,000 active. shares compounds with RanGTP-Impb inh;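 active = fitted half-maximal inhibitory concentration no more than tenfold above the top dose tested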
* hit, by the source's call. Compounds with a hit are over-represented: about 2.1% of the library has one in this group of screens.

CCCn1cnc2cc(NCc3ccc(Br)cc3)ccc21 was read as RanGTP-Impb inh 19* and YIC counter >50.
`CCCn1c(CCc2ccccc2)n[nH]c1=S` gave Runt-SMMHC FRET 8, Runt-CBFb FRET 2, Tb hexokinase 0, p97 ATPase inh 7, RanGTP-Impb inh 6 and Hck Nef HTS 15.
Screening Cc1cc(NC(=O)c2ccccc2Cl)ccc1NC(=O)c1ccccc1Cl returned RanGTP-Impb inh 3.
COc1ccc(CCNC(=O)c2cc3c(=O)n4cccc(C)c4nc3n(CCCN3CCOCC3)c2=N)cc1 was read as RanGTP-Impb inh 39* and YIC counter 4.4*.
For Fc1cc(Br)ccc1Nc1nc2ccccc2n2nnnc12 the results were Runt-SMMHC FRET 4, Runt-CBFb FRET 1, Tb hexokinase 0, p97 ATPase inh 4, RanGTP-Impb inh inconclusive and Hck Nef HTS 0.
CC(NC(=O)c1c(F)cccc1Cl)c1ccc(-n2ccnc2)cc1 (stereo unspecified) was read as RanGTP-Impb inh 5.
Screening Cc1c(CCC(=O)NC2CC2)c(=O)oc2c(C)c(O)ccc12 returned RanGTP-Impb inh 27* and YIC counter 20*.
For N=c1oc2ccccc2cc1-c1nc(-c2ccc(Cl)cc2)cs1 the results were Runt-SMMHC FRET -150, Runt-CBFb FRET -46, Tb hexokinase -7, p97 ATPase inh -4, RanGTP-Impb inh 17*, Hck Nef HTS -1 and YIC counter 32*.
For CCCCC(=O)Nc1ccc(NC(=O)C(C)C)cn1 the results were Runt-SMMHC FRET -2, Runt-CBFb FRET -2, Tb hexokinase -3, p97 ATPase inh -2, RanGTP-Impb inh -2 and Hck Nef HTS 1.
Screening NS(=O)(=O)c1ccc(N/N=C/c2ccccc2C(=O)O)c([N+](=O)[O-])c1 returned Runt-SMMHC FRET 2, Runt-CBFb FRET -3, Tb hexokinase -36, p97 ATPase inh 1, RanGTP-Impb inh -4 and Hck Nef HTS -3.
CC1(C)CC(=O)C=C(Nc2ccccc2F)C1 was read as Runt-SMMHC FRET 0, Runt-CBFb FRET 1, Tb hexokinase -4, p97 ATPase inh -3, RanGTP-Impb inh 25*, Hck Nef HTS 1 and YIC counter >50.
`COc1ccc(C2NC(=S)NC3=C2CCCC3=C2SCCS2)cc1` (stereo unspecified) gave Runt-SMMHC FRET -2, Runt-CBFb FRET -5, Tb hexokinase -6, p97 ATPase inh 5, RanGTP-Impb inh 18*, Hck Nef HTS 20 and YIC counter >50.
Screening CCOC(=O)/C(=N\O)C1=NC(C)(C)Cc2ccccc21 returned Runt-SMMHC FRET -6, Runt-CBFb FRET -3, Tb hexokinase -1, p97 ATPase inh 3, RanGTP-Impb inh 0 and Hck Nef HTS 6.
Screening CCN(C(=O)c1c(C)cc(=O)oc1C)c1ccc2c(c1)OCO2 returned Runt-SMMHC FRET -3, Runt-CBFb FRET 4, Tb hexokinase -5, p97 ATPase inh 2, RanGTP-Impb inh 17*, Hck Nef HTS -2 and YIC counter >50.
Cc1cc(C)c(S(=O)(=O)N(C)CC(=O)N2CCCCC2)c(C)c1 was read as Runt-SMMHC FRET 2, Runt-CBFb FRET 0, Tb hexokinase -7, p97 ATPase inh -6, RanGTP-Impb inh -1 and Hck Nef HTS -3.
For COC(=O)Cn1c(=O)c2c(nc3n2CCCN3CCc2ccccc2)n(C)c1=O the results were RanGTP-Impb inh 25* and YIC counter >50.
`O=C(O)CSc1c(O)c2ccccc2[nH]c1=O` gave Runt-SMMHC FRET 23, Runt-CBFb FRET 23, Tb hexokinase 1, p97 ATPase inh 3, RanGTP-Impb inh 4 and Hck Nef HTS 25.
COC(=O)c1c(NC(=O)CN2CCN(c3cccc(Cl)c3)CC2)sc(C)c1C was read as Runt-SMMHC FRET 3, Runt-CBFb FRET -2, Tb hexokinase 4, p97 ATPase inh 5, RanGTP-Impb inh 6 and Hck Nef HTS 3.

High-throughput results: PubChem, several laboratories
